Only some compounds are listed: those with a hit (about 2.2% of all), similar ones and a draw of the others.
Env fusion inh: blocks HIV Env-driven cell-cell fusion; HeLa-JRFL Env/CEM21 cell fusion, luciferase; inhibition, % at 12.3 µM; 360,000 compounds, 1.1% hits; AID 651610;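 active means mean replicate inhibition score of at least 50 and every replicate individually at or above 50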;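 further: 0% = plate neutral controls and 100% = maraviroc near 300 nM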
NR2E3 ag-1: agonists of human NR2E3 nuclear receptor. AID 602229. 360,000 compounds, 0.35% hits. inhibition of corepressor binding, % at 3.98 µM. CHO-S Gal4-NCOR/VP16-NR2E3 two-hybrid, luciferase;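 active means inhibition above the mean of all tested compounds plus 3 SD, cut at about 70% in these data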;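 further: 0% = DMSO with NR2E3 transfected cells and 100% = cells lacking NR2E3 construct; higher means lower luciferase signal from less NR2E3 corepressor binding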
Target sequence (Q9Y5X4 whole entry, looked up, the tested form may be a part): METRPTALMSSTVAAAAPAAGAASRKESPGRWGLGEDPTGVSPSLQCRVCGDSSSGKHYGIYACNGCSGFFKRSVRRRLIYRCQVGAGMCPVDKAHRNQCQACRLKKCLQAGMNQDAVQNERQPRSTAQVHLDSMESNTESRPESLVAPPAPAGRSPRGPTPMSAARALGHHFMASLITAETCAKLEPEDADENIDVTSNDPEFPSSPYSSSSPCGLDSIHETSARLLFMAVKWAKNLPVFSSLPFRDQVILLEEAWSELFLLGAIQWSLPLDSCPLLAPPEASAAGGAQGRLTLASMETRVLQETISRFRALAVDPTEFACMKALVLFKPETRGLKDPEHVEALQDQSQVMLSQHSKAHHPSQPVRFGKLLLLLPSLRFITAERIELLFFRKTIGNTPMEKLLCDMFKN
GalR3 antagonist: human GalR3 antagonism. AID 651719. inhibition, % at 3 µM. O60755. HEK293 GalR3-CNG cAMP membrane potential fluorescence; galR3 body fused to GalR1 C-terminus. 360,000 compounds, 0.44% hits;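 active means inhibition above the screen-wide average plus 3 SD, cut at about 13% in these data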;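 further: forskolin and galanin both at EC90 stimulate the cells; cAMP rise reported by CNG channel membrane potential dye signal; 0% = forskolin plus galanin with DMSO and 100% = forskolin alone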
Target sequence (O60755 1-299 limits assumed): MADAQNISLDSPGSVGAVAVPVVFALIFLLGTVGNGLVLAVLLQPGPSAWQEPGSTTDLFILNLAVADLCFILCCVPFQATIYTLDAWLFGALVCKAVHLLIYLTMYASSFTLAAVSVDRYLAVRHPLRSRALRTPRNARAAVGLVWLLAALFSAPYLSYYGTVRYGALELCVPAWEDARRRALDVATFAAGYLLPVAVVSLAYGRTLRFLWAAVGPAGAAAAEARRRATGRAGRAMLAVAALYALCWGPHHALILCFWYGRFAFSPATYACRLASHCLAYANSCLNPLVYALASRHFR
GAA850 FXN act: activators of GAA850 frataxin (FXN) promoter; HEK293 lucGAA850 FXN promoter luciferase reporter, 24 h; percent of 10 µM SAHA response; activation, % at 6 µM; 360,000 compounds, 0.56% hits;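 active means activation above the average of all compounds screened plus 3 SD, cutoff fixed separately per campaign, cut at about 7.5% in these data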;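 further: 0% = DMSO wells and 100% = 10 µM SAHA wells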
V-ATPase pH: yeast V-ATPase proton transport regulation by pHLuorin; S. cerevisiae, pHLuorin cytosolic pH fluorescence; response, % at 10 µM; 350,000 compounds, 0.37% hits; in the data active means response mostly above about 7.3%, no sharp cut-off; inactive means mostly below about 5.4%; further: actives read high
NR2E3 ag-2: agonists of human nuclear receptor NR2E3 | Q9Y5X4 | GST-NR2E3/biotin-RetCOR TR-FRET, 1536-well | inhibition of corepressor binding, % at 4.78 µM | 320,000 compounds, 0.12% hits | AID 2300;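 active means percent inhibition above the cutoff of mean plus 3 SD of all tested compounds, set per screening campaign, cut at about 20% in these data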;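 further: 0% = DMSO wells and 100% = biotin wells as full block of FRET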
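Assay system: NR2E3–RetCOR corepressor complex. Quantity: 1.35 nM GST-NR2E3. Buffer or medium: pH 7.5 Tris-based buffer. Reagent: biotinylated RetCOR corepressor at 7 nM final. Schedule: 5 h at 4 °C. Detection: TR-FRET, emission read at 617 and 671 nm. Replicates: one well per compound, singlicate testing.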
GAA30 FXN cntr: counter-screen for GAA850 frataxin promoter activators: GAA30 promoter activation; activation, % at 6 µM; shares compounds with GAA850 FXN act; HEK293 lucGAA30 FXN promoter luciferase, 24 h; DMSO = 0%, 5 µM ipriflavone = 100%; 1,900 compounds, 66% hits; AID 588350;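 active means mean activation above the mean of solvent-only control wells plus 3 SD, cut at about 22% in these data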;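 further: counterscreen of GAA850 promoter hits where activity marks nonselective or luminescence artifacts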
GAA850 confirm: GAA850 FXN promoter activation confirmation; shares compounds with GAA850 FXN act; HEK293 lucGAA850 FXN promoter luciferase reporter, 24 h; 100% = activation by SAHA; activation, % at 6 µM; 1,900 compounds, 86% hits; AID 588351;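 active means mean activation above a set limit taken from the primary screen, cut at about 8% in these data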;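 further: 0% = DMSO wells and 100% = 10 µM SAHA wells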
An asterisk follows results filed as active; · = no result given; [ ] = dose if it differs, or a comment.

SMILES	Env fusion inh	NR2E3 ag-1	GalR3 antagonist	GAA850 FXN act	V-ATPase pH	NR2E3 ag-2	GAA30 FXN cntr	GAA850 confirm
C/C=C/c1ccc2c(c1)O[C@@H](CN(C)C)[C@H](C)CN([C@@H](C)CO)S2(=O)=O	8.9[16.7 µM]	·	·	·	·	·	·	·
Cc1cc2c3c(c1)C1(C(=O)N3C(C)(C)CC2C)C(C#N)=C(N)OC2=C1C(=O)CC(C)(C)C2 (stereo not given)	·	-4.3	-2.3	0.1	-1.9	-2.1	·	·
Cc1nn(-c2ccccc2)c(Cl)c1/C=N/NC(=O)c1ccnn1C	-76.1	-41.8	0.4	7.7*	1.6	-0.7	116.5*	42.4*
Nc1nc(-c2cccnc2)nc2sc3c(c12)CCCC3	-164.6	-115.0	-3.4	10.0*	1.9	0.5	108.1*	53.5*
Cc1ccc(C)c(C(=O)Nc2nc3ccccc3[nH]2)c1	-8.3	-30.6	-7.0	1.7	0.9	1.6	·	·
O=C(c1cc(Cl)nc2ccccc12)N1CCN(S(=O)(=O)c2cccc(F)c2)CC1	11.1	-11.5	-2.8	3.1	-3.0	1.7	·	·
CCCCCn1c(=O)c(C(=O)OCC)c(O)c2ccccc21	·	-26.9	0.0	-0.6	1.7	1.6	·	·
C[C@H](CO)N1C[C@H](C)[C@@H](CN(C)C(=O)NC2CCCCC2)OCCCC[C@H](C)Oc2ccc(NC(=O)CCCN(C)C)cc2C1=O	1.4[16.7 µM]	·	·	·	·	·	·	·
COc1ccccc1-n1nnnc1SCC(=O)NCC1CCCO1 (stereo not given)	-19.9	-20.0	2.9	-1.2	-1.0	0.5	·	·
C=CCn1c(SCC(N)=O)nc2scc(-c3ccc(C)o3)c2c1=O	-41.8	-59.6	-3.6	8.2*	-3.9	-0.6	127.9*	43.3*
C[C@H]1CCCCO[C@H](CN(C)C(=O)Nc2ccccc2)[C@@H](C)CN([C@@H](C)CO)C(=O)c2cc(N(C)C)ccc2O1	6.8[16.7 µM]	·	·	·	·	·	·	·
Cc1nn2c3ccccc3nc2c2ccccc12	-126.5	-14.5	-3.1	11.2*	-2.1	2.8	75.3*	31.0*
Cc1c(CCC(=O)NC2CC2)c(=O)oc2cc(O)ccc12	·	-22.1	-3.5	15.4*	0.5	0.7	20.3	11.4*
Cc1noc(C)c1S(=O)(=O)Nc1ccc2c(c1)C(=O)N([C@@H](C)CO)C[C@@H](C)[C@H](CN(C)S(=O)(=O)c1ccccc1)OCCCC[C@H](C)O2	-16.3[16.7 µM]	·	·	·	·	·	·	·
NC(=O)CC1C(=O)N(c2ccccc2)C(=S)N1NC(=O)c1ccccc1 (stereo not given)	-32.8	-68.5	-8.4	8.9*	3.4	·	76.6*	20.2*
O=C(CSC1=NCCN1)Nc1cccc([N+](=O)[O-])c1	2.6	-11.6	6.0	9.5*	1.0	2.1	43.0*	22.3*
C[C@@H]1CCCCO[C@H](CN(C)C(=O)Nc2ccccc2)[C@@H](C)CN([C@@H](C)CO)C(=O)c2cc(NC(=O)CCC(F)(F)F)ccc2O1	-96.9[16.7 µM]	·	·	·	·	·	·	·
Cc1noc(C)c1NC(=O)Nc1ccc2c(c1)CC(=O)N([C@H](C)CO)C[C@H](C)[C@@H](CN(C)S(=O)(=O)c1ccc(F)cc1)O2	1.4[16.7 µM]	·	·	·	·	·	·	·
O=C(Nc1ccc(N2CCCCC2)cc1)c1ccc([N+](=O)[O-])o1	-276.0	3.6	-9.4	12.8*	5.3	1.1	114.2*	67.4*
CN1CCN(C(=O)C[C@H]2CC[C@@H]3[C@H](COC[C@@H](O)CN3C(=O)Nc3ccc(F)cc3)O2)CC1	-6.1[16.7 µM]	·	·	·	·	·	·	·
Cc1noc(C)c1S(=O)(=O)Nc1ccc2c(c1)C(=O)N([C@H](C)CO)C[C@@H](C)[C@@H](CN(C)C(=O)c1ccncc1)OCCCC[C@H](C)O2	-1.7[16.7 µM]	·	·	·	·	·	·	·
COc1ccccc1NC(=O)N[C@H]1CC[C@H](CCNS(=O)(=O)c2ccccc2)O[C@@H]1CO	-19.3[16.7 µM]	·	·	·	·	·	·	·
C=CCNCCCCOc1ccc(OCc2ccccc2)cc1	-11.3	-25.3	-9.1	9.1*	-0.1	1.9	102.1*	49.0*
Cc1cccnc1Nc1nc(-c2ccccc2)cs1	-190.0	-136.1	-8.9	3.8	0.1	-3.0	·	·
CC1=CC(C)(C)Nc2ccc(OC(=O)CN3C(=O)c4ccccc4C3=O)cc21	7.7	10.8	-6.6	8.7*	1.8	-3.0	-14.1	17.7*
SMILES	Env fusion inh	NR2E3 ag-1	GalR3 antagonist	GAA850 FXN act	V-ATPase pH	NR2E3 ag-2	GAA30 FXN cntr	GAA850 confirm
COc1ccc(OCC(=O)N/N=C(\C)c2ccc(-n3ccnc3)cc2)cc1	17.8	0.3	-0.8	-0.9	-0.3	-0.1	·	·
CCn1c2ccc(C)cc2c2nc3cc(C(=O)O)ccc3nc21	·	30.0	-10.4	8.0*	-1.5	2.7	147.5*	46.8*
O=C(NC[C@H]1CC[C@@H]2[C@@H](CN2Cc2ccccc2F)O1)C1CC1	20.0[16.7 µM]	·	·	·	·	·	·	·
COc1cc(C(=O)Oc2c(CN3CCOCC3)cc(Cl)c3cccnc23)cc(OC)c1OC	·	30.8	·	18.1*	2.6	-1.3	-27.0	24.5*
COc1ccc(C(CNc2ncnc3sccc23)N(C)C)cc1OC (stereo not given)	10.5	-24.6	-8.9	0.0	-2.6	-0.8	·	·
Cc1ccc2nc(/C=C/c3cccc(F)c3)ccc2c1	-117.9	-184.6	-4.9	9.5*	0.7	5.0	101.4*	30.1*
CC(=O)c1ccc2oc3ccccc3c(=O)c2c1	-43.1	-43.6	-3.4	8.6*	2.9	4.9	87.2*	32.9*
C/C(=N\N=C\c1ccccc1F)c1nnn(-c2nonc2N)c1C	·	-80.5	-11.1	10.1*	1.6	-1.0	88.3*	31.4*
C=CCOC(=O)c1[nH]c2c(c1C)C(=O)CC(c1ccco1)C2 (stereo not given)	·	·	·	·	·	3.1	·	·
Nc1ccc2nc(-c3cc(Cl)c(N)c(Cl)c3)[nH]c2c1	-194.7	-25.4	-2.8	8.3*	-6.4	-7.9	160.1*	50.4*
CCCCOP(=O)(c1ccc(N(C)C)cc1)C(O)c1c(Cl)cccc1Cl (stereo not given)	58.9*	-23.9	-10.9	15.6*	-2.2	-0.4	17.0	10.9*
Cc1ccc(N2C(=O)N3[C@H](c4cccc(C)c4)[C@@H]4C(=O)N(Cc5ccccc5)C(=O)[C@@H]4[C@]3(C)C2=O)cc1	81.3*	-15.2	0.5	7.6*	-6.1	1.1	17.7	8.5*
CCCCOC(=O)Nc1nc2ccc(OC)cc2s1	-134.2	-58.5	-5.4	5.4	-0.1	-2.0	·	·
CC(C)NC(=O)N(C)C[C@@H]1Oc2ccc(NC(=O)C3CC3)cc2C(=O)N([C@H](C)CO)C[C@@H]1C	-11.2[16.7 µM]	·	·	·	·	·	·	·
